Laboratory results: ChEMBL document CHEMBL4138245, “Design and synthesis of novel quinacrine-[1,3]-thiazinan-4-one hybrids for their anti-breast cancer activity” (Eur J Med Chem, 2018)
Calls of active or inactive are those of the source. No cut-off for these calls is given here.

Columns and labels:
MCF7 [1] = test: Induction of DNA damage in human MCF7 cells assessed as increase in gammaH2Ax level at 2 uM after 24 to 48 hrs by Western blot method; type: functional, cell-based
[2] = Selectivity index, ratio of compound concentration for cell killing activity in human 184B5 cells to compound concentration for cell killing activity in human MCF7 cells; type: toxicity, cell-based; details: 184B5 cells versus MCF7 cells, read-out: Selectivity Index
[3] = biological target: T1, Serine/threonine-protein kinase Chk1 (Homo sapiens) (UniProt O14757); test: Induction of CHK1 phosphorylation at S298 residue in human MCF7 cells at 2 uM after 12 to 48 hrs by Western blot method; type: cell-based
T1 sequence (whole entry): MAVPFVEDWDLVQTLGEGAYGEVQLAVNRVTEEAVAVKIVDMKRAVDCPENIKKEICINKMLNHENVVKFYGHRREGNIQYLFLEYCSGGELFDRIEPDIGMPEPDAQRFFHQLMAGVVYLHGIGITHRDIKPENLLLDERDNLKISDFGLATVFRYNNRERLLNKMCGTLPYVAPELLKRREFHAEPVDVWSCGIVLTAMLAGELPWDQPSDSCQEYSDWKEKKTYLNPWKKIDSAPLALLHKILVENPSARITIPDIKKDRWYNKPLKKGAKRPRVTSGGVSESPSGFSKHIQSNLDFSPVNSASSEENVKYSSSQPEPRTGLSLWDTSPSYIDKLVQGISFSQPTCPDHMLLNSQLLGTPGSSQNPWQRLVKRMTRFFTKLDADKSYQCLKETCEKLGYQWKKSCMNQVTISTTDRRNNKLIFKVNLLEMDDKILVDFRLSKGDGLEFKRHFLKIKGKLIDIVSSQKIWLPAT

[4] = biological target: RAC-alpha serine/threonine-protein kinase (Homo sapiens) (UniProt P31749); test: Upregulation of AKT phosphorylation at Thr308 residue in human MCF7 cells at 2 uM after 24 to 48 hrs by Western blot method; type: cell-based
In short: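 MCF7 cells were treated with the compound, collected and PBS-washed, then lysed on ice (Triton X-100/Tris pH 7.4 buffer with PMSF and protease inhibitors). Lysates were BCA-quantified, and 30–40 µg protein was resolved on 8% or 10% SDS-PAGE. Proteins were semi-dry transferred to PVDF, milk-blocked and probed with primary antibody overnight at 4 °C, then detected by ECL. Blots are representative of three independent experiments.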

[5] = Selectivity index, ratio of compound concentration for cell killing activity in human 184B5 cells to compound concentration for cell killing activity in human SK-BR-3 cells; type: toxicity, cell-based; details: 184B5 cells versus SK-BR-3 cells, read-out: Selectivity Index
184B5 [6] = test: Cell cycle arrest in human 184B5 cells at 2 uM after 48 hrs by propidium iodide staining based flow cytometry; details: 184b5, 48 h
In short: (§1)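 MCF7, MDA-MB231 and non-cancer 184B5 breast cells exposed to 2 μM for 48 h, then cell-cycle analysis by flow cytometry; duplicates, repeated three times.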

[7] = biological target: Serine/threonine-protein kinase mTOR (Homo sapiens) (UniProt P42345); test: Inhibition of mTOR pathway in human MCF7 cells assessed as reduction in 4EBP1 phosphorylation at Thr37/Thr46 residues at 2 uM after 6 hrs by Western blot method; type: cell-based
184B5 [8] = test: Antiproliferative activity against human 184B5 cells at 1 to 2 uM up to 96 hrs by SRB assay; type: cell-based; details: 184b5, 96 h
MCF7 [9] = test: Effect on Cyclin-D protein expression in human MCF7 cells at 2 uM after 24 to 72 hrs by Western blot method; type: functional, cell-based
184B5 [10] = test: Antiproliferative activity against human 184B5 cells assessed as compound concentration required to show complete inhibition of cell viability up to 96 hrs by SRB assay; type: cell-based; details: 184b5, 96 h
[11] = biological target: Serine/threonine-protein kinase mTOR (Homo sapiens) (UniProt P42345); test: Inhibition of mTOR phosphorylation at S2448 residue in human MCF7 cells at 2 uM after 6 hrs by Western blot method; type: cell-based
[12] = Selectivity index, ratio of compound concentration for cell killing activity in human MCF10A cells to compound concentration for cell killing activity in human A549 cells; type: toxicity, cell-based; details: MCF10A cells versus A549 cells, read-out: Selectivity Index
MCF-10A = test: Antiproliferative activity against human MCF10A cells assessed as compound concentration required to show complete inhibition of cell viability up to 96 hrs by SRB assay; type: cell-based
[13] = Selectivity index, ratio of compound concentration for cell killing activity in human 184B5 cells to compound concentration for cell killing activity in human LNCAP cells; type: toxicity, cell-based; details: 184B5 cells versus LNCAP cells, read-out: Selectivity Index
A549 = test: Antiproliferative activity against human A549 cells assessed as compound concentration required to show complete inhibition of cell viability up to 96 hrs by SRB assay; type: functional
[14] = Selectivity index, ratio of compound concentration for cell killing activity in human MCF10A cells to compound concentration for cell killing activity in human NCI-H1975 cells; type: toxicity, cell-based; details: MCF10A cells versus NCI-H1975 cells, read-out: Selectivity Index
MCF7 [15] = test: Potency index, ratio of cisplatin IC50 to compound IC50 for antiproliferative activity against human MCF7 cells; type: functional
LNCaP = test: Antiproliferative activity against human LNCAP cells assessed as compound concentration required to show complete inhibition of cell viability up to 96 hrs by SRB assay; type: functional
[16] = Selectivity index, ratio of compound concentration for cell killing activity in human MCF10A cells to compound concentration for cell killing activity in human LNCAP cells; type: toxicity, cell-based; details: MCF10A cells versus LNCAP cells, read-out: Selectivity Index
SK-BR-3 = test: Antiproliferative activity against human SK-BR-3 cells assessed as compound concentration required to show complete inhibition of cell viability up to 96 hrs by SRB assay; type: functional
MDA-MB-468 = test: Antiproliferative activity against human MDA-MB-468 cells after 48 hrs by SRB assay; type: functional, cell-based; details: MDA-MB-468, 48 h
In short: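 SRB assay: 5,000-10,000 cells/well plated, 24 h at 37 °C/5% CO2 before drug; seven concentrations from 100 μM down (two- to ten-fold serial dilutions, DMSO ≤0.1% final) for 48 h; TCA fixation (10% final, 60 min, 4 °C), 0.4% SRB in 1% acetic acid, solubilized in 10 mM Tris base, absorbance 515-564 nm; growth = (Ti−Tz)/(C−Tz)×100; IC50 from sigmoidal variable-slope fit; triplicates, ≥2 independent experiments.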

MCF7 [17] = test: Cell cycle arrest in human MCF7 cells assessed as accumulation at sub-G1 phase at 2 uM after 48 hrs by propidium iodide staining based flow cytometry; type: functional; in short: as §1
NCI-H1975 = test: Antiproliferative activity against human NCI-H1975 cells assessed as compound concentration required to show complete inhibition of cell viability up to 96 hrs by SRB assay; type: functional
MCF7 [18] = test: Cell cycle arrest in human MCF7 cells assessed as DNA content at 2 uM after 12 hrs by BrdU incorporation assay (reference value: 20.7%); type: functional
MCF7 [19] = test: Upregulation of Cyclin-E protein expression in human MCF7 cells at 2 uM after 12 to 24 hrs by Western blot method; type: functional, cell-based

Sequence of RAC-alpha serine/threonine-protein kinase (Homo sapiens) (P31749 whole entry): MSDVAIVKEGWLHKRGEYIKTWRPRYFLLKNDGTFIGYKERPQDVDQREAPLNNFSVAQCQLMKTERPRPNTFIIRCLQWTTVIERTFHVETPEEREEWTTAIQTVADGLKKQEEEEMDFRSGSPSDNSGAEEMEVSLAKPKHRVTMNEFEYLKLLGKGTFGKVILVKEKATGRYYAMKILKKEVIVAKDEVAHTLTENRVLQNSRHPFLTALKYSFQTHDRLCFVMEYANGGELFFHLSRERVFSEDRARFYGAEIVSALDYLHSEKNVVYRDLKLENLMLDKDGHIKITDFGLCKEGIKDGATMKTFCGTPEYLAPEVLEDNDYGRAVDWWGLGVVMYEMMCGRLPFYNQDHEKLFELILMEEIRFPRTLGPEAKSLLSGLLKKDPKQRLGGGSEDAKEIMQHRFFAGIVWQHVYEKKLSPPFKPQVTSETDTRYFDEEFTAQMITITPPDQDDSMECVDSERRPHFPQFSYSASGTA

COc1ccc2nc3cc(Cl)ccc3c(NCCCN3C(=O)CCSC3c3cccs3)c2c1 (stereo not given)
Activity (MCF7 [1]): inactive | selectivity ratio [2]: 3 to 6 | Activity [3]: inactive | Activity [4]: Active | selectivity ratio [5]: 3 to 6 | Activity (184B5 [6]): Non-Toxic | inhibition [7]: Active | Activity (184B5 [8]): Non-Toxic | Activity (MCF7 [9]): inactive | Activity (184B5 [10]): 6 µM | inhibition [11]: Active | selectivity ratio [12]: 3 to 6 | Activity (MCF-10A): > 6 µM | selectivity ratio [13]: 3 to 6 | Activity (A549): 2 µM | selectivity ratio [14]: 3 to 6 | Ratio IC50 (MCF7 [15]): 37.3 | Activity (LNCaP): 2 µM | selectivity ratio [16]: 3 to 6 | Activity (SK-BR-3): 2 µM | IC50 (MDA-MB-468): 1.73 µM | Activity (MCF7 [17]): Active | Activity (NCI-H1975): 2 µM | Activity (MCF7 [18]): 8.7% | Activity (MCF7 [19]): Active
